Screening results: PubChem, Broad Institute
E-selectin induc: E-selectin induction on HUVECs. AID 686992. P16581. activation, % at 7.58 µM. 260,000 compounds, 0.37% hits. HUVEC E-selectin immunofluorescence imaging; normalized: neutral wells 0, TNF-alpha wells 100;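 active = mean E-selectin-positive cell signal at least 10% of the positive control, reached in at least 60% of replicates, without over 20% cell loss; inconclusive = no rule given, readout overlaps actives, possibly toxicity-flagged; inactive = the rest, including those meeting only one limit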
Target sequence (P16581 whole entry, looked up): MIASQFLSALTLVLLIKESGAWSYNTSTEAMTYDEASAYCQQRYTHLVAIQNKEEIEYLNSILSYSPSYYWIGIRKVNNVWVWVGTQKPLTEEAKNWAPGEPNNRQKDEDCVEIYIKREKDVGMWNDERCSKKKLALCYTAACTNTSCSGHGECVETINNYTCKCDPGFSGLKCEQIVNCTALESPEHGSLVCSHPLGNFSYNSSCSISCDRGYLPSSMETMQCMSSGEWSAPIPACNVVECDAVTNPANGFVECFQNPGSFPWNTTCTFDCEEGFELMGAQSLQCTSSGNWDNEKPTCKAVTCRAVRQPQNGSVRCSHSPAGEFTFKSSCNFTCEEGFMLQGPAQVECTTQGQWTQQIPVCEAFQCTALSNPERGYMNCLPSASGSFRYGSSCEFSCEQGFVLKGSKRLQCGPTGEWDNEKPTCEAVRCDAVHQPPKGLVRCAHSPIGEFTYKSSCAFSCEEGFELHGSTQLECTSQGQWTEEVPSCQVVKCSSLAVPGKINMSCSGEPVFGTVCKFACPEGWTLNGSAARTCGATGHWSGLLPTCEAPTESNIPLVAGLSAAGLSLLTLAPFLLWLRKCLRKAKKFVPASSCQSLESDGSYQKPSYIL
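System: HUVEC, human umbilical vein endothelial cells; quantity: 3,000 cells/well; buffer or medium: EGM-2 medium, gelatin-coated wells; dosing: single-point compound dose; detection: immunofluorescence imaging; evaluation: % PE-positive cells; benchmarks: TNF-alpha, DMSO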
S100A4 MyoIIA: blocks human S100A4 binding to myosin IIA peptide | P26447 | S100A4/TAMRA-MyoIIA peptide fluorescence polarization | inhibition, % at 10.7 µM | 360,000 compounds, 0.14% hits | AID 652163;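 active = mean inhibition of at least 70% across replicates, with every replicate also reaching that level; inconclusive = mean inhibition reaches 70% but some replicates fall short; inactive = mean inhibition below 70%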
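Test system: S100A4 monomer protein; Medium: HEPES pH 7.2 with CaCl2, KCl, NaCl, DTT, Triton; Probe or stimulus: TAMRA-labelled myosin IIA heavy-chain peptide probe, 5 nM; Doses: one dose per compound; Times: polarization read 5 min after assay mix addition, stable 5–60 min; Benchmarks: neutral control DMSO, positive control TFP.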
SIRT5 block: inhibitors of human sirtuin-5 desuccinylase; Q9NXA8; Purified SirT5, succinyl-peptide AMC, trypsin-coupled fluorescence; inhibition, % at 15 µM; 330,000 compounds, 1.1% hits; AID 652115; in the data active = inhibition above about 15%; inconclusive = no clear call, values can overlap the other calls
miR-122 sensor: inhibitors of miR-122 in Huh7 cells; Huh7 miR-122 Renilla luciferase sensor, 48 h; neutral wells = 0, positive control = 100; activation (reporter increase), % at 12.5 µM; 340,000 compounds, 0.3% hits; AID 602342;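 active = mean replicate activation score at least 90 and every replicate individually at or above 90; inconclusive = only one of the two criteria met; inactive = neither criterion met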;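 note: higher luciferase means less miR-122 activity so hits act as miR-122 inhibitors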
FGF22 binding: binders of recombinant human FGF22 by thermal shift. 340,000 compounds, 1.5% hits. SYPRO orange fluorescence; percent of sucrose octasulfate shift, DMSO zero. AID 651658. activity (Tm shift, normalised), % at 9.99 µM;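 active = mean Tm shift, scaled 0 neutral to 100 positive control, at about 1.3% or above, every replicate too, limit read from the data; inconclusive = no clear call, values can overlap the other calls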
* marks the source's active call; other numbers are inactive results; [ ] = dose if it differs, or a comment. An excerpt weighted towards active compounds, which were near 2.5% of everything screened.

O=C1[C@@H]2[C@@H](CC(COc3ccccc3)=C([C@H](O)c3ccccc3)[C@@H]2CO)C(=O)N1Cc1ccccc1 was read as S100A4 MyoIIA 3, SIRT5 block 7 and FGF22 binding 0.
Screening C[C@H](CO)N1C[C@H](C)[C@H](CN(C)S(=O)(=O)c2cn(C)cn2)Oc2ccc(NC(=O)Nc3ccc4c(c3)OCO4)cc2C1=O returned E-selectin induc -2, S100A4 MyoIIA 16, SIRT5 block 0, miR-122 sensor 1[16.7 µM] and FGF22 binding 0.
For CC(=O)c1c(C)[nH]c(C(=O)COC(=O)COc2ccccc2)c1C the results were S100A4 MyoIIA 0, SIRT5 block 11 and FGF22 binding 0.
For Cc1ccc(S(=O)(=O)N(C)C[C@@H]2OCCCC[C@@H](C)Oc3ccc(NS(=O)(=O)c4ccccc4)cc3C(=O)N([C@@H](C)CO)C[C@H]2C)cc1 the results were E-selectin induc 0, S100A4 MyoIIA -3, SIRT5 block 19*, miR-122 sensor -12[16.7 µM] and FGF22 binding -1.
COc1ccc(C)cc1NS(=O)(=O)c1cc(C)ccc1C was read as miR-122 sensor 87.
For CC(C)C(OC(=O)c1nsc(Cl)c1Cl)C(=O)NCc1ccccc1 (stereo not given) the results were E-selectin induc 32*, S100A4 MyoIIA 9, SIRT5 block -3, miR-122 sensor -2 and FGF22 binding 0.
`Cc1ccc(CCNC(=O)c2cc(-c3ccncc3)nc3ccc(S(=O)(=O)N4CCOCC4)cc23)cc1` gave S100A4 MyoIIA 148*, SIRT5 block 0, miR-122 sensor -1 and FGF22 binding 0.
For CCCNC(=O)C[C@@H]1CC[C@@H]2[C@@H](COc3ccc(NC(=O)Nc4ccccc4)cc3C(=O)N2C)O1 the results were E-selectin induc 0, miR-122 sensor 4[16.7 µM] and FGF22 binding 0.
Screening Cc1ccc(S(=O)(=O)N2C[C@@H]3N[C@H](C2)[C@@H]3c2ccc(-c3cccc(C)c3)cc2)cc1 returned E-selectin induc 0 and FGF22 binding 0.
For CC(=O)c1cccc(NC(=O)NCCc2ccc(Cl)cc2)c1 the results were S100A4 MyoIIA -2, SIRT5 block -3, miR-122 sensor -1 and FGF22 binding 0.
Screening Cc1cc2ccccc2n1CCNC(=O)c1ccc(Br)o1 returned E-selectin induc 5, S100A4 MyoIIA 90*, SIRT5 block -1 and FGF22 binding 0.
Nc1ccccc1SCC(=O)Nc1nc(-c2ccccc2)cs1 was read as S100A4 MyoIIA -1, SIRT5 block -4, miR-122 sensor 0 and FGF22 binding 1.5*.
Screening CCC(=O)N1[C@H](CO)[C@@H]2c3ccccc3N(S(=O)(=O)c3ccccc3F)C[C@@H]21 returned E-selectin induc 0, S100A4 MyoIIA inconclusive, SIRT5 block 0, miR-122 sensor -17[16.7 µM] and FGF22 binding 1.
`N#Cc1cc([N+](=O)[O-])ccc1N1CCN(c2ccccc2O)CC1` gave E-selectin induc 1, S100A4 MyoIIA 6, SIRT5 block -1 and FGF22 binding -1.
CCc1ccc(NC(=S)N(Cc2ccccc2)Cc2ccccn2)cc1 was read as E-selectin induc 0, S100A4 MyoIIA 14, SIRT5 block -4, miR-122 sensor -2 and FGF22 binding 44*.
`COc1ccc(OC)c(Nc2cc(C)nc3nc(C)nn23)c1` gave E-selectin induc 1, S100A4 MyoIIA -1, SIRT5 block 0, miR-122 sensor 107* and FGF22 binding 0.
CC1(C)CC(=O)C2=C(C1)NC1=C(C(=O)c3ccccc31)C2c1cccnc1 (stereo not given) was read as S100A4 MyoIIA 2, SIRT5 block 9 and FGF22 binding 44*.
